System: MS2 coat protein
Experiment: apparent Kd, MS2 coat protein; higher = weaker binding; RNA-MaP array; FMN 200 µM where present
Procedure, shortened: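 Designs on Illumina sequencing-chip clusters, transcribed by stalled E. coli RNA polymerase, were exposed to SNAP-549-labelled MS2 coat protein in doubling steps from 0.7 or 1.5 nM up to 3 µM, without and then with constant ligand. The buffer held 100 mM Tris-HCl pH 7.5, 80 mM KCl, 4 mM MgCl2, BSA, DTT, yeast tRNA and Tween-20. Apparent Kd values are medians of filtered per-cluster binding-curve fits to green signal normalised to red-channel RNA signal and control-cluster median Fmax.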

[1] = designed as: ON switch for flavin mononucleotide, no ligand
[2] = ligand present: flavin mononucleotide, designed as: ON switch for flavin mononucleotide
[3] = designed as: OFF switch for flavin mononucleotide, no ligand
[4] = ligand present: flavin mononucleotide, designed as: OFF switch for flavin mononucleotide

Sequence	apparent Kd [1] [µM]	apparent Kd [2] [µM]	apparent Kd [3] [µM]	apparent Kd [4] [µM]
AGGAGACAUGAGGAUCACCCAUGUGCACGUGGACGAGGAUAUGCUAGUAGAAGAUAGAAUGCAGAAGGCGUAAGAA	0.0757	0.0768		
GGAGCCGGCACUGAGGAUAUUCAUAUUAAAACAUGAGGAUCACCCAUGUAGGCCAGAAGGCCUUGGGAGAAGGCAGGUCGGCCCG	0.381	0.0284		
UAGUCGGUAGAUAAUAAUGAUUACAUGAGGAUCACCCAUGUAUAGGAUAUCGUCAGGAAUACUGACGAGAAGGAUACAUCCGAC			0.018	0.0265
GCUGCUAUCACAGGAUAUUACAUGGGAAAGAGUACAUGAGGAUCACCCAUGUAAAAGAUCAUAAAUAAGAAGGGUGAUAGCAGC	0.15	0.256		
GGGUAGUGAGGAUAUCGUUGUUAGGAGGAGAAGGUAGGAGGCGAGAAGGCACAUGAGGAUCACCCAUGUAUGAG			0.031	0.0281
AAUAUAAGAGCUGGACUCUAAAGAACAUGAGGAUCACCCAUGUAGGAUAUCAGCACGAUAAGUGCUGAGAAGGACAACCAGCUC			0.0141	0.0146
CACUGCAAUGUAGGAUAUCGACUGGAUAACAGUCGAGAAGGACAUGAGGAUCACCCAUGUACUUUGAGUGAAUAAUAAGCAGUG			0.0165	0.0597
AAAAUCUAUUGAGGAUAUCGUUAUCAAAGAUAAUGAGAAGGCAAACAAUCAUGAGGACAUGAGGAUCACCCAUGUUGUGACCAU	0.0223	0.0108		
CGUUUAUUUAUGGGAUUAUAUUAUGAGGAUAUCAAUAUUUAUUACAUGAGGAUCACCCAUGUUAAUGAGAAGGCAUAAUUAACG	0.00953	0.0063		
UGUUGUAUUACAGGAUAUCUAUUAGUUUUAGUUAGAGAAGGGUAUUCACAUGAGGAUCACCCAUGUAUAUACGAGGAAGUUGUG	0.0441	0.0491		
AUGUUGUCAGGAUAUCUUACAUAACAAUCGUUGUUACCAUUGGAGAAGGGACAUGAGGAUCACCCAUGUUAGCC			0.0208	0.023
CGUAACUGCAUAGGAUAUUGAUACAUGAGGAUCACCCAUGUUUUUCGGAUUAUAUAUCUACUUAGCAAGAAGGAUGGAGUUACG	0.00709	0.00515		
GACAUACAUGAGGAUCACCCAUGUUCAGGCGAACAAGGAUAUGUGUGGAAACCAUACUAUACAGAAGGUGUCUGUC	0.0631	0.0388		
AACAGUACAGGAUAUACAUGAGGAUCACCCAUGUGAGAAUUAAGUGGCGUACCACAAAGUAGAAGGGUACUGGA			0.0369	0.133
AACCUAUUACAGAAGGCCAGCUACAUGAGGAUCACCCAUGUCGAGUCAUGGAGGAUAUGUAGUAAUUUACUCGCAGAUAAGUGC	0.0226	0.00445		
AACUGCGCAUGAGGAUAUCCCGGACAUGAGGAUCACCCAUGUAAGCACAAGGGAGAAGGCAUGUGCCUCAAUUAGUUCCCACAA	0.0619	0.00708		
UAUUAUGUCAGAGGAUAUAUAAAUAAAUUUAUAACAUGAGGAUCACCCAUGUACUUUAGUGUGAGGUAGAAGGUUGAUAAGAUA	0.0372	0.0226		
UUUGUUGUUGUGAGGAUAUCGUAGUUAUUUUGAAACGAGAAGGCACAUGAGGAUCACCCAUGUUUGUUGAUGGU			0.0307	0.127
AUCAAUCGUGUAGGAUAUGCGUGGCGAAGCUAUGCAGAAGGACAUGAGGAUCACCCAUGUCUUUCUGUCUGCGUACAGACAGGA			0.018	0.0434
GGGUGACAUGAGGAUCACCCAUGUCAGGAUAUGAUACUAUGUACUUCGGUACAUAGUAUCAGAAGGGACAUCAU			0.284	0.0299
UGAUAGGACAGAGGAUAUACGUGCUAGAGAUACUAGCAAAAUUUCCUAACAUGAGGAUCACCCAUGUAGAAGGCUGUCCUAUCU			0.00673	0.0142
GUACGGAAGGAGAAGGGCUAGGAGGUCCAGCUUAUGUGUGUUGCAACAUGAGGAUCACCCAUGUAGCAGGAUAUCCUUUGUACA			0.0457	0.265
UAUGAAUGAGGAUAUGCAUAGUAGACUCCUCAUUUCUUCGGACAUGAGGAUCACCCAUGUAGAAGGCGUUGCGU			0.0331	0.058
UAUAUGUCAGGAUAUUAGUUGAGGUGGAAUUUAGCCUCAGCUGAGAAGGGACAUGAGGAUCACCCAUGUUCCUC			0.0221	0.241

Sequence	apparent Kd [1] [µM]	apparent Kd [2] [µM]	apparent Kd [3] [µM]	apparent Kd [4] [µM]
AAGUCAGCAGGAUAUGCGAUGGUGUACUAGGUAGUUUACCCACAUGAGGAUCACCCAUGUAGAAGGGCUGGCUA			0.0591	0.148
GGGUACAUCGGAGGAUAUCAUGUAAAUACAUGAGGAUCACCCAUGUCGACGGAGACAUCGGAGAUUGAGAAGGCCGAUGUACCG	0.0422	0.367		
AUAAUGGUAGGAUAUACAUGGAUAUACAUUCAUGUGGACCUACAUGAGGAUCACCCAUGUAGAAGGACCAUGAA			0.0339	0.0286
CUUUGACAUGAGGAUCACCCAUGUGAGGAUAUGAUGCGAUCGUCGAAAGACGAUAGCAUCAGAAGGCACAUAUG			0.0857	0.238
ACAUGAGGAUCACCCAUGUGUACAUAGGAUAUUGAGGAUUAGGGAUAAAGUGAAGAGAUUGCCCACAAGAAGGAUGAAAGUGUU	0.00982	0.00882		
CACUGCAAUGUAGGAUAUCGACUGGAUAACAGUCGAGAAGGACAUGAGGAUCACCCAUGUAAUCCUAAUAAUAAAUAAGCAGUG			0.0121	0.0178
AACUAGCUAGGAUAUACAUGAGGAUCACCCAUGUAAAAAAAAAAAAAAAGAUUUAUAUGUAGAAGGAGCUAGUA			0.0401	0.0658
GGAUGACAAAGUCAUCCAAUUCGAACAUGAGGAUCACCCAUGUAGGAUAUGCUUCUCAAAGAGAAGCAGAAGGACAUGUGCUUU			0.0328	0.182
AAGUGUAUAGGAUAUGCGUGGAAAAGGUGUAUUCACCAGCGACAUGAGGAUCACCCAUGUAGAAGGGUAUGUAA			0.0946	0.0545
AGUAACAGAGGAUAUACUAUUUUAUGUGUUUAUUGUUUUAAACAUGAGGAUCACCCAUGUAGAAGGCUGAAUAA			0.0294	0.0405
AAAGCGUGAGGAUAUGAGGCGCCGGGCCGGUUGGUGCGGAUUCAGAAGGCACAUGAGGAUCACCCAUGUAGGAA			0.0234	0.0362
UUACCUCAUGAGAAGGACAUGAGGAUCACCCAUGUAGGAUAUCGUGGGACACUGGAAUUGAAUCUUCGGAUUCAAUAACUGUAU	0.349	0.0262		
AUAGCUCUCUAGAAGGUCCAACCAGUAUACCAUCAGGUAUAUACGGUAGGGAGGAUAUGGGACAUGAGGAUCACCCAUGUGUAG	0.0578	0.0448		
UGGUACAUCGGAGGAUAUCAUGUAGAUACAUGAGGAUCACCCAUGUCGUACGAUAGUACGGAGAUUGAGAAGGCCGAUGUACCU	0.0305	0.0166		
AAUCGGGAGCAGAAGGCAUGUCAUAAGACAUGAGGAUCACCCAUGUAGUUAAGAUGAAAAUCGCAUGAGGAUAUGCUCCCGUAA	0.115	0.0185		
GGAUUUCCUGAGGAUAUUGUAUCACCUGAUUGAUAAGAAGGCAGAACAUGAGGAUCACCCAUGUGGGUAUUCGG			0.0929	0.0884
UUUUCUUUUGUGAGGAUAUACUUGUUUUUUUUUUUGUAGAAGGCACAUGAGGAUCACCCAUGUUUUCUUUUCUG			0.0171	0.0194
GGGCUUUGGGAGAAGGUACAAUAAAUUAGGAGAACAUGAGGAUCACCCAUGUAAGGAUAUCCCAUGUUGUAUUAUGGUACAACC			0.519	0.273
CUGUGUAAAGGAUAUACAUGAGGAUCACCCAUGUGAUGUCCAAACCUGAACGGUUCGUGUAGAAGGUUGCUCUU			0.0209	0.019
ACAUGAGGAUCACCCAUGUGAGGAUCACCCAUGUUAUAUUUCAGAAGGCUCGUUUGUUUGAGGAGAGAGGAUAUGGAAUAUAGG			0.127	0.0847
UUGGGUUUGCGAGGAUAUCGUUUGUGAUUUGAUCGAGAAGGCGCUAUUUAAAUUAUUUUAACAUUACAUGAGGAUCACCCAUGU	0.0191	0.0173		
AAGAAAGAAACGCAGGAUAUGCAAAACAAAACAUGAGGAUCACCCAUGUCAAACAAACAAACAAAGCAGAAGGGCGAAAGAAAGAA	0.0231	0.0164		
UGUUUUCAUGUAGGAUAUGCUUGUCGUAGAUACGCAGAAGGACAUGAGGAUCACCCAUGUUAAUGCGACAGAGUAUAGAUUCUU			0.0153	0.0206
CCGGAGUCAGGAUAUACGAACAUGUCGCCAGAUGUCAAGGUACAUGAGGAUCACCCAUGUAGAAGGGAGGAGAA			0.0961	0.0568

Reference: the EternaBench riboswitch data
